Experimental findings from ChEMBL document CHEMBL3407441, “Design, synthesis and docking studies of novel thienopyrimidine derivatives bearing chromone moiety as mTOR/PI3Kα inhibitors” (Eur J Med Chem, 2015) are described below.

The target of assay [1] is T1, Serine/threonine-protein kinase mTOR (Homo sapiens, UniProt P42345). As to the kind of experiment: Inhibition of mTOR kinase (unknown origin) using ULight-4E-BP1 as substrate after 1 hr by TR-FRET assay.
Assay [2] deals with T2, Phosphatidylinositol 4,5-bisphosphate 3-kinase catalytic subunit alpha isoform (Homo sapiens, UniProt P42336). As to the kind of experiment: Inhibition of PI3K-alpha kinase (unknown origin) using L-alpha-phosphatidylinositol as substrate after 60 mins by luminescence assay.
Assay [3] in a line: Cytotoxicity against human PC3 cells after 72 hrs by MTT assay. Format: functional, cell-based. The conditions noted are these: PC-3, 72 h. The essentials: (§1)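 MTT assay on H460 and PC-3 cells grown in MEM with 10% FBS. MTT was added at […] and incubated with the cells for 4 h at 37 °C. Formazan was dissolved in DMSO and absorbance read at 492 nm against a 630 nm reference. Each compound was tested three times per cell line; IC50 values are averages of two determinations.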
(In general: Formazan colour is commonly taken as a measure of viable cells.)

The target in assay [4] is T2, Phosphatidylinositol 4,5-bisphosphate 3-kinase catalytic subunit alpha isoform. Nature of the assay: Inhibition of PI3K-alpha kinase (unknown origin) using ULight-4E-BP1 as substrate at 10 uM after 60 mins by luminescence assay. Particulars: in the assay text read “L-alpha-phosphatidylinositol” for “ULight-4E-BP1”. In outline: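 Kinase-Glo luminescent assay with 10 nM PI3Kα protein and lipid substrate prepared in 3% octyl-glucoside. The reaction was started by adding ATP in reaction buffer and ran 60 min. It was stopped with Kinase-Glo buffer, then luminescence was read.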

Assay [5] can be described thus: Cytotoxicity against human H460 cells after 72 hrs by MTT assay. The assay is classed as functional, cell-based. Particulars: NCI-H460, 72 h. In outline:
as §1

In assay [6] the target is T1, Serine/threonine-protein kinase mTOR. As to the kind of experiment: Ratio of (E)-4-((2-(4,6-dimorpholino-1,3,5-triazin-2-yl)hydrazono)methyl)-2,6-dimethoxyphenol IC50 to compound IC50 for mTOR kinase (unknown origin).
Assay [7] is described as follows: Ratio of (E)-4-((2-(4,6-dimorpholino-1,3,5-triazin-2-yl)hydrazono)methyl)-2,6-dimethoxyphenol IC50 to compound IC50 for human H460 cells. Format: functional.
The target of assay [8] is T2, Phosphatidylinositol 4,5-bisphosphate 3-kinase catalytic subunit alpha isoform. As to the kind of experiment: Ratio of (E)-4-((2-(4,6-dimorpholino-1,3,5-triazin-2-yl)hydrazono)methyl)-2,6-dimethoxyphenol IC50 to compound IC50 for PI3K-alpha kinase (unknown origin).
Assay [9] has as its system PC-3. Nature of the assay: Ratio of (E)-4-((2-(4,6-dimorpholino-1,3,5-triazin-2-yl)hydrazono)methyl)-2,6-dimethoxyphenol IC50 to compound IC50 for human PC3 cells. The assay is classed as functional.

T2 sequence (P42336 whole entry, canonical isoform): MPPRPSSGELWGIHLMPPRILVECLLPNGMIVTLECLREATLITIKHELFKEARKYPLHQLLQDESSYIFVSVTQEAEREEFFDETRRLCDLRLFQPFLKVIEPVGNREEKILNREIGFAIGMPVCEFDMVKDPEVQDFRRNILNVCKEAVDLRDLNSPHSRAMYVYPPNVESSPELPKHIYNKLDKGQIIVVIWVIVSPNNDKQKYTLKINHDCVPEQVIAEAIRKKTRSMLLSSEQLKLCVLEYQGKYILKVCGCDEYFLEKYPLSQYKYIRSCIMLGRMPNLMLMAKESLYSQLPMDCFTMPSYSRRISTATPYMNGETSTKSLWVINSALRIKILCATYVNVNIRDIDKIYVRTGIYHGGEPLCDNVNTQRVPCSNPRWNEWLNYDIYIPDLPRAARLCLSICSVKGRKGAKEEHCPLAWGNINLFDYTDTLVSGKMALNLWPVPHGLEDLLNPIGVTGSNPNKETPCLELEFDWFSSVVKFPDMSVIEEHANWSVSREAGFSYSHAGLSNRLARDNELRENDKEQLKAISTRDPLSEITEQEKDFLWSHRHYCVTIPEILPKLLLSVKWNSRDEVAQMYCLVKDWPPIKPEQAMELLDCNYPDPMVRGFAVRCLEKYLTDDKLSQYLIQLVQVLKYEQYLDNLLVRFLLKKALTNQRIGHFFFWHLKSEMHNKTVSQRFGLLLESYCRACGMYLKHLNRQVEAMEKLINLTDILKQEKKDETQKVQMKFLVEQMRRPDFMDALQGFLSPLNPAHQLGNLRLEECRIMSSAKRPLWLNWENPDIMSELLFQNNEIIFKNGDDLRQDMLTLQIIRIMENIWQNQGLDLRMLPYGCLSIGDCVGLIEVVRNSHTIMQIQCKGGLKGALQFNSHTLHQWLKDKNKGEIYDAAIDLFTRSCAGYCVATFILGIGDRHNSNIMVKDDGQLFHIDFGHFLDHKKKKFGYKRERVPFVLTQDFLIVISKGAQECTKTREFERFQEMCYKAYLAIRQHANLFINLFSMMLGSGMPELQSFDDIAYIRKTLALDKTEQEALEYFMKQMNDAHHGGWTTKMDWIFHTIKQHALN

For orientation: IC50 means the concentration that gives 50% inhibition. Lower therefore signals inhibition by little substance. For the compound `N#Cc1cccc(Cn2cc(/C=N/Nc3nc(N4CCOCC4)nc(N4CCOCC4)n3)c3ccccc32)c1`, it took 16.6 µM to reach half-maximal inhibition in assay [1] (IC50).
The same measure, in the same setting: with `Fc1cccc(Cn2cc(/C=N/Nc3nc(N4CCOCC4)c4sccc4n3)c3ccccc32)c1` the figure was > 30 µM.
In the case of `COc1cc(/C=N/Nc2nc(N3CCOCC3)nc(N3CCOCC3)n2)cc(OC)c1O`, the 50% inhibitory concentration (IC50) in [2] is > 10 µM.
As usually defined, the inhibition is the share of the control response that was lost under treatment. A higher inhibition goes with a strong effect. Take `O=c1c(/C=N/Nc2nc(N3CCOCC3)c3sccc3n2)coc2ccc([N+](=O)[O-])cc12`: the concentration for half-maximal inhibition (IC50) was 6.9 µM in assay [3], 4.62 µM in [1] and > 10 µM in assay [2]. For the same compound, the inhibition in assay [4] was found to be 58.8%.
Take `O=c1c(/C=N/Nc2nc(N3CCOCC3)c3ccsc3n2)coc2ccc([N+](=O)[O-])cc12`: the IC50 in assay [5] was 3.24 µM; in assay [3], 1.42 µM; in [1], 0.92 µM; in [2], 1.53 µM. In addition, in [4], the inhibition amounted to 91.2%.
As for `O=C(O)c1ccc2occ(/C=N/Nc3nc(N4CCOCC4)c4sccc4n3)c(=O)c2c1`, the IC50 was determined as 6.26 µM in assay [3], 3.31 µM in assay [1] and 1.81 µM in assay [2]. This compound came in with an inhibition in [4] of 95%.
Turning to `O=C(O)c1ccc2occ(/C=N/Nc3nc(N4CCOCC4)c4ccsc4n3)c(=O)c2c1`, the Ratio IC50 in [6] was 8.6; in [7] it was 7.9; in [8], > 5; in assay [9] it was 19.1. Further, the IC50 in assay [5] was determined as 1.2 µM; in assay [3], 0.85 µM; in [1] it was 0.16 µM; in assay [2], 2.35 µM. This compound also registered an inhibition in assay [4] of 90.6%.
